Screens deposited in PubChem by several laboratories.
STAT3 activator: STAT3 signaling activation; U3A cells, IL-6 STAT3-luciferase reporter, luminescence; 100% = signal with IL-6 EC80 alone; activation (% of control), % at 5.6 µM; 190,000 tested, 0.91% active;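 active = activation above the screen-wide mean of compound activation plus 3 SD, cut at about 130% in these data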;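 also: 0% = background luminescence of wells with medium and substrate only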
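Test system: STAT3-luciferase reporter U3A cells; Detection: reporter luminescence signal; Times: 1 h compound pre-exposure, 6 h IL-6 stimulation, 37 °C; Benchmarks: IL-6-only high control; Also added: IL-6 stimulus at 33 ng/mL final.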
STAT1 inh: inhibitors of IFN-gamma induced STAT1 signaling | NIH 3T3 STAT1-luciferase reporter, luminescence | inhibition, % at 5.5 µM | 200,000 tested, 0.35% active;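 active = inhibition above a set limit, the mean inhibition across all tested compounds plus 3 SD, cut at about 34% in these data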;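 also: 0% = IFN-gamma with DMSO and 100% = IFN-gamma with 300 µM nifuroxazide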
APP 5'UTR act: activates APP 5'UTR luciferase reporter; activation, % at 2 µM; SH-SY5Y APP 5'UTR luciferase reporter, luminescence; zero percent = DMSO vehicle wells; 190,000 tested, 1% active;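 active = activation above a set limit, based on mean plus 3 SD of controls, cut at about 140% in these data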
STAT3 blocker: reduces IL-6 driven STAT3 reporter signal | inhibition, % at 5.5 µM | 190,000 tested, 0.89% active | U3A cells, IL-6 STAT3-luciferase reporter, luminescence; host cell line lacks STAT1 | AID 862;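 active = inhibition above the mean inhibition across all screened compounds plus 3 SD, cut at about 44% in these data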;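 also: 0% = DMSO only wells and 100% = 100 µM nifuroxazide control wells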
STAT1 activator: STAT1 signaling activation; activation (% of control), % at 5.5 µM; 200,000 tested, 2.6% active; NIH 3T3 STAT1-luciferase reporter, IFN-gamma, luminescence; 100% = IFN-gamma alone, no compound;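 active = activation above the screen-wide mean activation plus 3 SD, cut at about 130% in these data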;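 also: raw ratio to IFN-gamma control signal so 100% means no change and 0% no light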
NF-kB expr up: NF-kB expression increase, human neuronal cells | NF-kB reporter expression; active compounds read high | fold change at 12.5 µM | 190,000 tested, 1.6% active; in the data active = fold change above about 3.3
The depositor's hits bear a star; . = no result given. In the library only some 5.1% were active in any assay of this set; here they are far more common.

SMILES | STAT3 activator | STAT1 inh | APP 5'UTR act | STAT3 blocker | STAT1 activator | NF-kB expr up
CC1CCc2c(sc3ncn(CCO)c(=O)c23)C1 (stereo not given) | 116.9 | -42.2 | 87.9 | -18.9 | 137.5* | 2.09
COc1ccc(NC(=O)C(OC)c2ccccc2)cc1Cl (stereo not given) | 96.3 | -2.7 | 5.1 | 7.0 | 102.4 | 1.13
O=C(N/N=C/c1ccc2c(c1)OCO2)c1ccc2c(c1)OCCO2 | 109.3 | -16.5 | 70.3 | -13.1 | 115.7 | 2.94
CCCN1C=CC(=C2C(=O)c3ccccc3C2=O)C=C1 | 8.7 | 91.6* | -81.0 | 113.4* | 14.7 | 0.27
Cn1ccnc1SCC(=O)c1ccc2ccccc2c1 | 100.8 | -49.0 | 163.5* | -1.2 | 146.0* | 3.04
COc1ccc(/C=N/Nc2nccnc2Cl)cc1 | 68.9 | -3.7 | 164.5* | 37.1 | 103.4 | 3.18
O=c1c2ccccc2cnn1CCOc1ccccc1 | 22.4 | 43.6* | 98.5 | 89.9* | 60.2 | 1.38
COc1cc(N)c(Cl)cc1NC(=O)c1ccccc1 | 97.6 | -7.9 | -16.6 | 9.3 | 107.3 | 1.29
COc1ccc(Nc2oc(-c3ccccc3)nc2C#N)cc1 | 99.3 | -38.6 | 39.4 | 5.6 | 131.6* | 1.75
Oc1ccc(O)c(Cc2nc3ccccc3s2)c1 | 88.9 | 15.2 | 11.8 | 17.7 | 87.2 | 1.9
O=c1[nH]c(CN2CCc3ccccc3C2)nc2ccccc12 | 105.6 | 9.8 | -7.0 | -6.8 | 91.0 | 1.14
COC(=O)c1sc(S(=O)(=O)NCCC(=O)O)c(C(=O)OC)c1C | 105.7 | -13.7 | 28.7 | 2.1 | 113.1 | 0.99
O=C(CSc1cccc[n+]1[O-])Nc1ccc([N+](=O)[O-])cc1Cl | 101.1 | 4.3 | -22.3 | 0.6 | 95.9 | 1.14
Cn1ncc(Br)c1C(=O)OCC(=O)Nc1nc(-c2ccccc2)cs1 | 81.4 | -7.0 | 10.0 | 26.7 | 106.4 | 0.96
COc1ccc(NC(=O)Nc2ncccc2C)cc1 | 95.6 | -39.5 | 12.5 | 8.9 | 139.2* | 1.95
COc1ccc(-n2ncc3c(Nc4cccc(C)c4)ncnc32)cc1 | 97.6 | -18.6 | 98.0 | 9.1 | 118.0 | 1.72
N/C(=N\OC(=O)c1ccc2ccccc2c1)c1ccncc1 | 89.3 | -54.1 | 149.2* | 14.8 | 147.8* | 1.16
CN(C)c1ccc(/C=N/NC(=O)c2ccnn2C)cc1 | 87.3 | -26.0 | 46.0 | 21.1 | 122.1 | 4.36*
c1ccc2c(-c3cn4ccccc4n3)c[nH]c2c1 | 119.0 | -50.6 | 149.3* | -16.7 | 150.0* | 3.4*
CCOC(=O)C1=C(C)OC(N)=C(C#N)C1c1ccc(C)s1 (stereo not given) | 107.5 | 4.8 | 13.6 | -1.9 | 93.8 | 1.36
O=c1c2c(nc3cc(-c4cccc(F)c4)[nH]n13)CCC2 | 80.0 | -32.4 | 109.3 | 27.2 | 130.1* | 4.2*
CCCc1cc(=O)n2[nH]c(-c3ccccc3)cc2n1 | 122.2 | -37.1 | 61.2 | -18.6 | 133.9* | 2.61
COc1cccc(C(=O)NCc2ccc(-c3nc4ccccc4s3)cc2)c1 | 94.9 | -15.7 | 45.2 | 11.7 | 114.4 | 1.63
Cc1nn2cc(-c3ccc(Cl)cc3)cnc2c1Cl | 94.1 | -44.6 | 155.1* | 8.7 | 140.2* | 3.43*
O=C(Nc1nnc(C2CC2)s1)c1ccco1 | 109.0 | -26.4 | 9.7 | -2.4 | 124.2 | 1.72
SMILES | STAT3 activator | STAT1 inh | APP 5'UTR act | STAT3 blocker | STAT1 activator | NF-kB expr up
C/C(=C\C(=O)N1CCc2ccccc21)C(=O)O | 117.8 | 6.2 | -11.0 | -12.9 | 94.5 | 1.06
O=C(N/C(=C/C=C\c1ccccc1)C(=O)N1CCOCC1)c1ccc(Br)cc1 | 97.6 | 0.6 | -5.5 | 7.6 | 96.8 | 0.89
COc1cc(NC(=O)c2cc(C(C)C)on2)cc(OC)c1OC | 90.8 | 4.8 | 4.3 | 16.3 | 95.7 | 0.9
CCCCOc1ccc(C(=O)NCCc2cccs2)cc1 | 109.9 | -40.1 | 52.8 | -6.8 | 134.5* | 2.53
O=C(Nc1ccc2c(c1)OCCO2)c1ccc2ccccc2n1 | 130.3 | -42.5 | 220.2* | -23.4 | 136.7* | 9.19*
COc1ccc(-c2ccc(SC)nn2)cc1 | 30.0 | 58.7* | 113.7 | 83.6* | 46.1 | .
Oc1ccc(Nc2nc(-c3ccc4ccccc4c3)cs2)cc1 | 94.9 | -9.5 | -2.4 | 7.7 | 108.7 | 2.77
O=C(O)c1c(-c2ccc(Cl)cc2)cn2ccccc12 | 112.4 | -37.7 | 15.8 | -13.6 | 135.0* | 2.13
C=CCn1c(SCC(=O)NCC2CCCO2)nnc1-c1ccccc1 (stereo not given) | 77.3 | 2.2 | 13.2 | 33.0 | 98.2 | 1.17
c1ccc(CCNc2nc3ccccc3s2)cc1 | 99.2 | -20.6 | 31.3 | 7.7 | 119.0 | 2.24
Cc1nnc2n(c1=O)N=C(c1ccc(Cl)cc1)CS2 | 114.1 | -36.4 | 112.1 | -19.9 | 132.4* | 2.93
Cc1ccc(O)c(C=Nc2cc(C)ccc2O)c1 | 111.2 | 7.3 | -0.7 | -9.1 | 93.4 | 1.08
CCc1ccc(NC(=O)COc2ccc(F)cc2C(=O)c2cnn(-c3ccccc3)c2)cc1 | 132.9 | -32.9 | 49.5 | -45.7 | 129.9* | 1.16
CCn1cc(-c2cc(C(=O)O)c3ccccc3n2)c(C)n1 | 95.8 | 2.9 | -22.8 | 6.4 | 96.8 | 1.34
Cn1cc(/C=N\NC(=O)C2COc3ccccc3O2)c2ccccc21 (stereo not given) | 103.8 | 15.1 | 3.5 | -5.7 | 86.5 | 1.16
O=C(NCc1ccccn1)Nc1cccc(Cl)c1 | 115.3 | -33.9 | 72.3 | -11.1 | 133.3* | 3.72*
O=C(/C=C/c1ccco1)NC1=NCCS1 | 108.6 | -51.1 | 96.4 | -7.4 | 144.9* | 2.01
O=C(CSC1=N/C(=C/c2ccco2)C(=O)N1c1ccc(OC(F)F)cc1)NC1CCS(=O)(=O)C1 (stereo not given) | 103.8 | 7.4 | -7.8 | -2.8 | 93.0 | 1.22
O=C(N/N=C1\CCc2ccccc21)c1ccc(O)cc1 | 90.4 | -49.7 | 138.1* | 16.0 | 141.5* | 3.27
CSCc1ccc(C(=O)Nc2ccc(C(N)=O)cc2)cc1 | 98.4 | -52.7 | 85.3 | 8.8 | 146.8* | 1.77
NC(=O)CC[C@H](NC(=O)c1ccc(F)cc1)C(=O)OCC(=O)NCc1ccc(F)cc1 | 95.0 | 8.6 | 12.6 | 6.1 | 92.1 | 1.19
Cc1cccc(NC(=O)Nc2ccc(C)c(C)c2)n1 | 134.9* | -31.5 | 1.8 | -33.2 | 129.2* | 2.1
Cc1ccc(C(=O)Nc2ncc(Cc3ccccc3)s2)o1 | 72.5 | -22.6 | 205.3* | 35.3 | 120.7 | 1.31
O=C1CCCCC1C(=O)c1cn(-c2ccc(Cl)c(Cl)c2)nn1 (stereo not given) | 99.2 | -33.0 | 19.1 | 12.5 | 129.3* | 1.8
c1ccc2nc(-c3ccc(N4CCOCC4)cc3)ccc2c1 | 22.4 | 68.4* | . | 99.2* | 38.5 | 2.4
COc1ccc(S(=O)(=O)NCC2CCCN(C(=O)CC3CCCC3)C2)cc1 (stereo not given) | 97.6 | 1.2 | 13.8 | 8.1 | 97.6 | 0.97
O=C1NC(c2ccccn2)Nc2sc3c(c21)CCC3 (stereo not given) | 96.7 | -19.0 | 37.1 | 5.7 | 117.4 | 5.04*
